Laboratory results published in ChEMBL document CHEMBL5108036, “A concise SAR-analysis of antimicrobial cationic amphipathic barbiturates for an improved activity-toxicity profile” (Eur J Med Chem, 2022).

Columns and labels:
Escherichia coli = test: Antibacterial activity against Escherichia coli ATCC 25922 incubated for 48 hrs and measured by broth microdilution assay; format: functional
In short: (§1)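 MICs in µg/mL were measured against the reference strains S. aureus ATCC 9144, B. subtilis 168, E. coli ATCC 25922 and P. aeruginosa ATCC 27853. Compounds were tested as di-TFA salts.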

[1] = Hemolytic activity in human RBC measured after 1 hr by microplate reader method; format: toxicity, cell-based, Erythrocyte; settings: human, human red blood cells (erythrocytes)
In short: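 Human red blood cell lysis was used as the cytotoxicity read-out, expressed as EC50 in µg/mL. The highest concentration tested was 500 µM. Compounds were tested as di-TFA salts.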

[2] = Selectivity index, ratio HC50 for hemolytic activity in human RBC to MIC for antibacterial activity against Staphylococcus aureus ATCC 9144; format: toxicity; settings: human red blood cells (erythrocytes)
In short: (§2)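 SI is the ratio of RBC lysis EC50 to MIC for each reference strain.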

[3] = Selectivity index, ratio HC50 for hemolytic activity in human RBC to MIC for antibacterial activity against Bacillus subtilis 168; format: toxicity; settings: human red blood cells (erythrocytes); in short: as §2
Pseudomonas aeruginosa = test: Antibacterial activity against Pseudomonas aeruginosa ATCC 27853 incubated for 48 hrs and measured by broth microdilution assay; format: functional; in short: as §1
Bacillus subtilis = test: Antibacterial activity against Bacillus subtilis 168 incubated for 48 hrs and measured by broth microdilution assay; format: functional; in short: as §1
Staphylococcus aureus = test: Antibacterial activity against Staphylococcus aureus ATCC 9144 incubated for 48 hrs and measured by broth microdilution assay; format: functional; in short: as §1
[4] = Selectivity index, ratio HC50 for hemolytic activity in human RBC to MIC for antibacterial activity against Escherichia coli ATCC 25922; format: toxicity; settings: human red blood cells (erythrocytes); in short: as §2
[5] = Solubility in pure water; format: physicochemical
[6] = Selectivity index, ratio HC50 for hemolytic activity in human RBC to MIC for antibacterial activity against Pseudomonas aeruginosa ATCC 27853; format: toxicity; settings: human red blood cells (erythrocytes); in short: as §2

Structure (SMILES)	MIC (Escherichia coli) [µg/mL]	EC50 at 1 h [1] [µg/mL]	selectivity ratio [2]	selectivity ratio [3]	MIC (Pseudomonas aeruginosa) [µg/mL]	MIC (Bacillus subtilis) [µg/mL]	MIC (Staphylococcus aureus) [µg/mL]	selectivity ratio [4]	solubility [5] [µg/mL]	selectivity ratio [6]
C[N+](C)(C)CCCCN1C(=O)N(CCCC[N+](C)(C)C)C(=O)C(Cc2cc(Br)cc(Br)c2)(Cc2cc(Br)cc(Br)c2)C1=O.O=C([O-])C(F)(F)F.O=C([O-])C(F)(F)F	128	> 539	> 135	> 67	256	8	4	–	–	–
O=C([O-])C(F)(F)F.O=C([O-])C(F)(F)F.O=C1N(CCCC[n+]2ccccc2)C(=O)C(Cc2cc(Br)cc(Br)c2)(Cc2cc(Br)cc(Br)c2)C(=O)N1CCCC[n+]1ccccc1	8	> 559	> 280	> 140	128	4	2	> 70	–	–
N=C(N)NCCCN1C(=O)N(CCCNC(=N)N)C(=O)C(Cc2ccc3cc(Br)ccc3n2)(Cc2ccc3cc(Br)ccc3n2)C1=O.O=C(O)C(F)(F)F.O=C(O)C(F)(F)F	64	> 497	> 62	> 124	> 128	4	8	–	–	–
N=C(N)NCCCN1C(=O)N(CCCNC(=N)N)C(=O)C(Cc2ccc(Br)c(Cl)c2)(Cc2ccc(Br)c(Cl)c2)C1=O.O=C(O)C(F)(F)F.O=C(O)C(F)(F)F	8	348	–	–	32	2	2	–	< 1000	–
CC(C)(C)c1ccc(CC2(Cc3cc(Br)cc(Br)c3)C(=O)N(CCCNC(=N)N)C(=O)N(CCCNC(=N)N)C2=O)cc1.O=C(O)C(F)(F)F.O=C(O)C(F)(F)F (stereo not drawn)	2	169	169	169	16	1	1	85	–	11
N=C(N)NCCCCN1C(=O)N(CCCCNC(=N)N)C(=O)C(Cc2cc(Br)cc(Br)c2)(Cc2ccc3ccccc3n2)C1=O.O=C(O)C(F)(F)F.O=C(O)C(F)(F)F (stereo not drawn)	32	450	225	113	32	4	2	–	–	–
N=C(N)NCCCN1C(=O)N(CCCNC(=N)N)C(=O)C(Cc2cc(Br)cc(Br)c2)(Cc2cc(Br)cc(Br)c2)C1=O.O=C(O)C(F)(F)F.O=C(O)C(F)(F)F	4	187	93	93	8	2	2	47	–	23
N=C(N)NCCCCN1C(=O)N(CCCCNC(=N)N)C(=O)C(Cc2cc(Br)cc(Br)c2)(Cc2cc(Br)cc(Br)c2)C1=O.O=C(O)C(F)(F)F.O=C(O)C(F)(F)F	2	62	32	32	8	2	2	32	–	8
NCCCCN1C(=O)N(CCCCN)C(=O)C(Cc2cc(Br)cc(Br)c2)(Cc2cc(Br)cc(Br)c2)C1=O.O=C(O)C(F)(F)F.O=C(O)C(F)(F)F	4	79	20	40	8	2	4	20	–	10
N=C(N)NCCCCN1C(=O)N(CCCCNC(=N)N)C(=O)C(Cc2ccc3cc(Br)ccc3n2)(Cc2ccc3cc(Br)ccc3n2)C1=O.O=C(O)C(F)(F)F.O=C(O)C(F)(F)F	16	461	–	–	128	4	2	–	–	–
N=C(N)NCCCCN1C(=O)N(CCCCNC(=N)N)C(=O)C(Cc2cc(Br)cc(Br)c2)(Cc2cc(C(F)(F)F)cc(C(F)(F)F)c2)C1=O.O=C(O)C(F)(F)F.O=C(O)C(F)(F)F (stereo not drawn)	2	36	–	–	4	2	2	–	–	–
NCCCN1C(=O)N(CCCN)C(=O)C(Cc2cc(Br)cc(Br)c2)(Cc2cc(Br)cc(Br)c2)C1=O.O=C(O)C(F)(F)F.O=C(O)C(F)(F)F	8	99	–	–	8	4	4	–	–	–
N[C@H]1C[C@@H](N2C(=O)N([C@H]3C[C@@H](N)C3)C(=O)C(Cc3cc(Br)cc(Br)c3)(Cc3cc(Br)cc(Br)c3)C2=O)C1.O=C(O)C(F)(F)F.O=C(O)C(F)(F)F	4	50	–	–	8	4	8	–	–	–
N=C(N)NCCCCN1C(=O)N(CCCCNC(=N)N)C(=O)C(Cc2cc(Br)c(Br)cc2Br)(Cc2cc(Br)c(Br)cc2Br)C1=O.O=C(O)C(F)(F)F.O=C(O)C(F)(F)F	4	32	–	–	8	4	4	–	–	–
NCCCN1C(=O)N(CCCN)C(=O)C(Cc2ccc(Br)c3ccccc23)(Cc2ccc(Br)c3ccccc23)C1=O.O=C(O)C(F)(F)F.O=C(O)C(F)(F)F	4	23	–	–	4	2	2	–	–	–
N=C(N)N[C@H]1C[C@@H](N2C(=O)N([C@H]3C[C@@H](NC(=N)N)C3)C(=O)C(Cc3cc(Br)cc(Br)c3)(Cc3cc(Br)cc(Br)c3)C2=O)C1.O=C(O)C(F)(F)F.O=C(O)C(F)(F)F	4	75	–	–	8	2	2	–	–	–
N=C(N)NCCCN1C(=O)N(CCCNC(=N)N)C(=O)C(Cc2ccc(C(F)(F)F)cc2)(Cc2ccc(C(F)(F)F)cc2)C1=O.O=C(O)C(F)(F)F.O=C(O)C(F)(F)F	128	> 435	> 54	> 109	256	4	8	–	–	–
CC(C)(C)c1ccc(CC2(Cc3cc(Br)cc(Br)c3)C(=O)N(CCCN)C(=O)N(CCCN)C2=O)cc1.O=C(O)C(F)(F)F.O=C(O)C(F)(F)F	8	47	–	–	8	2	4	–	–	–
N[C@H]1CC[C@@H](N2C(=O)N([C@H]3CC[C@@H](N)CC3)C(=O)C(Cc3cc(Br)cc(Br)c3)(Cc3cc(Br)cc(Br)c3)C2=O)CC1.O=C(O)C(F)(F)F.O=C(O)C(F)(F)F	4	15	–	–	8	4	4	–	–	–
N[C@H]1CC[C@H](N2C(=O)N([C@H]3CC[C@H](N)CC3)C(=O)C(Cc3cc(Br)cc(Br)c3)(Cc3cc(Br)cc(Br)c3)C2=O)CC1.O=C(O)C(F)(F)F.O=C(O)C(F)(F)F	2	16	–	–	4	2	2	–	–	–
N=C(N)NCCCCN1C(=O)N(CCCCNC(=N)N)C(=O)C(Cc2cc(Br)cc(Br)c2)(Cc2ccc(Br)c3ccccc23)C1=O.O=C(O)C(F)(F)F.O=C(O)C(F)(F)F (stereo not drawn)	4	58	–	–	8	4	1	–	–	–
NCCCCN1C(=O)N(CCCCN)C(=O)C(Cc2cc(Br)c(Br)cc2Br)(Cc2cc(Br)c(Br)cc2Br)C1=O.O=C(O)C(F)(F)F.O=C(O)C(F)(F)F	8	27	–	–	8	4	4	–	–	–
